Common to all, as to assay type: functional, cell-based
Conditions in all cases: COS-1

The target of test [1] is T1, Thyroid hormone receptor alpha (Homo sapiens) (UniProt P10827).
T1 sequence (whole entry): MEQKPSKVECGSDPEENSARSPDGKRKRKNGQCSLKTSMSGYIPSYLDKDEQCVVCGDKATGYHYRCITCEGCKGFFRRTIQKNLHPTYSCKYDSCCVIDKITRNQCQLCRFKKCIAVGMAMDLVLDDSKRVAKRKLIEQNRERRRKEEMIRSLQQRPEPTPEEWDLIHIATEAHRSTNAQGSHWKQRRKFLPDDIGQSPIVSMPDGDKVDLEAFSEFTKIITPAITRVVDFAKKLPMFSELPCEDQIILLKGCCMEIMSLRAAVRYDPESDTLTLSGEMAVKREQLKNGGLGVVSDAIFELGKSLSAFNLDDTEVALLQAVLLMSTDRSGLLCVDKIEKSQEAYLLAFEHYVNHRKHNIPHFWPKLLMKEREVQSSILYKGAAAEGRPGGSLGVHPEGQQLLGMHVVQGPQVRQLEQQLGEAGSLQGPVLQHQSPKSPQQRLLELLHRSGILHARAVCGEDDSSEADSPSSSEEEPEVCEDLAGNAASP
Put plainly: Agonist activity at human thyroid hormone receptor alpha-1 expressed in COS1 cells by transactivation assay after 40 hrs. The method, boiled down: (§1)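 COS-1 cells were seeded at 8 × 10⁴ per well in 5% FBS/DMEM and grown overnight at 37 °C, 5% CO₂. In serum-free DMEM with Lipofectamine 2000 they were transfected with pCMX-hTRα1 (α1) or pCDNA-hTRβ1 (β1) (100 ng), (TREpal)₃-TKLUC reporter (200 ng) and pCMVβ reference. After 4–5 h, charcoal-dextran FBS medium and compounds (final 0.5% EtOH) were added for 40 h. Read-out was luciferase normalised to β-galactosidase.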

The target in test [2] is T2, Thyroid hormone receptor beta (Homo sapiens) (UniProt P10828).
T2 sequence (whole entry): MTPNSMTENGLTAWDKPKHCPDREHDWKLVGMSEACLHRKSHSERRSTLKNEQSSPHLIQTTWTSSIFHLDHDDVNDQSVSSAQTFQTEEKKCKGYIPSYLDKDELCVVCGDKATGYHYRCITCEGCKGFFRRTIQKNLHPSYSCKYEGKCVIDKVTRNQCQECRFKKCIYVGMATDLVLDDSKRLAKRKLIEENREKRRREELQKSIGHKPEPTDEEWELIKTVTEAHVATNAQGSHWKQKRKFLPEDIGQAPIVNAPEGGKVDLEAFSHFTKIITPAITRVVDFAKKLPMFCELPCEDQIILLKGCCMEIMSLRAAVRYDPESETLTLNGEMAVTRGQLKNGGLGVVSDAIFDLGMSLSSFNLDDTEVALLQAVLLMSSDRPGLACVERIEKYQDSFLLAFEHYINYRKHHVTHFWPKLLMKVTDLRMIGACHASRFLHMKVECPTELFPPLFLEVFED
Put plainly: Agonist activity at human thyroid hormone receptor beta-1 expressed in COS1 cells by transactivation assay after 40 hrs. The method, boiled down:
as §1

The target in test [3] is T1, Thyroid hormone receptor alpha (Homo sapiens). Briefly: Antagonist activity at human thyroid hormone receptor alpha-1 expressed in COS1 cells by transactivation assay after 40 hrs. The method, boiled down: (§2)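 Same COS-1 transfection (pCMX-hTRα1 or pCDNA-hTRβ1 with (TREpal)₃-TKLUC and pCMVβ) and 40 h treatment in charcoal-dextran FBS medium, 0.5% EtOH final. Compounds were added alongside 3 × 10⁻⁹ M T₃. Luciferase was normalised to β-galactosidase and expressed as percent of the T₃-alone value (100%). Means ± SD, n = 3.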

Test [4] addresses T2, Thyroid hormone receptor beta (Homo sapiens). Put plainly: Antagonist activity at human thyroid hormone receptor beta-1 expressed in COS1 cells by transactivation assay after 40 hrs. In short, it runs like this:
as §2

These results are taken from ChEMBL document CHEMBL1147905, “Novel thyroid hormone receptor antagonists with an N-alkylated diphenylamine skeleton” (Bioorg Med Chem, 2007).

Molecules are shown by their SMILES. The source made the active and inactive calls. The rule behind the calls is not given here.

`CC(C)=CCN(c1ccc(O)c(C(C)C)c1)c1c(C)cc(CC2SC(=O)NC2=O)cc1C` (stereo not drawn): the outcome in test [1] and in test [2] was inactive. For the same molecule, the outcome in test [3] and in test [4] was Active.
For `Cc1cc(CC2SC(=O)NC2=O)cc(C)c1N(CC1CCCCC1)c1ccc(O)c(C(C)C)c1` (stereo not drawn), the outcome in test [1] and in test [2] was inactive. Moreover, the result in test [3] and in test [4] was Active.
For `Cc1cc(CC2SC(=O)NC2=O)cc(C)c1N(CC(C)C)c1ccc(O)c(C(C)C)c1` (stereo not drawn), the result in test [1] and in test [2] was inactive. The result in test [3] and in test [4] was Active.
For `Cc1cc(CC2SC(=O)NC2=O)cc(C)c1N(C)c1ccc(O)c(C(C)C)c1` (stereo not drawn), the outcome in test [1] and in test [2] was Active. Moreover, the outcome in test [3] and in test [4] was inactive.
`CCCCCCN(c1ccc(O)c(C(C)C)c1)c1c(C)cc(CC2SC(=O)NC2=O)cc1C` (stereo not drawn): the result in test [1] and in test [2] was inactive. Moreover, the outcome in test [3] and in test [4] was Active.
As to `Cc1cc(CC2SC(=O)NC2=O)cc(C)c1N(CC1CC1)c1ccc(O)c(C(C)C)c1` (stereo not drawn), the result in test [1] and in test [2] was inactive. Further, the outcome in test [3] and in test [4] was Active.
Regarding `Cc1cc(CC2SC(=O)NC2=O)cc(C)c1N(Cc1ccccc1)c1ccc(O)c(C(C)C)c1` (stereo not drawn), the result in test [1] and in test [2] was inactive. Further, the result in test [3] and in test [4] was Active.
